In ChEMBL document CHEMBL3871269, “Conjugates of podophyllotoxin and norcantharidin as dual inhibitors of topoisomeraseⅡ and protein phosphatase 2A” (Eur J Med Chem, 2016) one finds IC50, logP and inhibition data, which are given here for four compounds.

Molecules are shown by their SMILES. Calls of active or inactive are those of the source. No cut-off for these calls is given here.

Test system in one series: not listed separately
In words: Cytotoxicity against human A549 cells measured after 48 hrs by MTT assay. It is filed as functional, cell-based. The note with it: A549, 48 h. In short, it runs like this:
(§1)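 MTT growth assay; cells seeded at 5×10³/well in RPMI1640 with 10% heat-inactivated FBS, attached 4–6 h, then exposed to five concentrations (0.01–100 μM, compounds dissolved in saline) for 48 h at 37 °C, 5% CO₂. MTT added for 4 h, formazan dissolved in DMSO, absorbance read at 490 nm. IC50 taken from log plot of percent of control versus concentration; means ± SD of triplicate experiments.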
Compound `COc1cc([C@@H]2c3cc4c(cc3[C@@H](NC(=O)[C@H](C(C)C)N3C(=O)C5C6CCC(O6)C5C3=O)[C@H]3COC(=O)[C@H]23)OCO4)cc(OC)c1O` (some centres undefined) registered an IC50 of 6.73 µM.
The same measure, in the same setting: with `O=C1OC(=O)C2C3CCC(O3)C12` (centres undefined) [DEMETHYL-CANTHARIDIN] the figure was 12.2 µM; with `COc1cc([C@@H]2c3cc4c(cc3[C@@H](NC(=O)[C@H](CCSC)N3C(=O)C5C6CCC(O6)C5C3=O)[C@H]3COC(=O)[C@H]23)OCO4)cc(OC)c1O` (some centres undefined), 6.12 µM; with `COc1cc([C@@H]2c3cc4c(cc3[C@@H](O[C@@H]3O[C@@H]5CO[C@@H](C)O[C@H]5[C@H](O)[C@H]3O)[C@H]3COC(=O)[C@H]23)OCO4)cc(OC)c1O` [ETOPOSIDE], 29.7 µM.

Test system in a further series: not listed separately
Description: Cytotoxicity against human HepG2 cells measured after 48 hrs by MTT assay. The note with it: HepG2, 48 h. It is filed as functional, cell-based. The essentials: as §1
Consider `COc1cc([C@@H]2c3cc4c(cc3[C@@H](NC(=O)[C@H](C(C)C)N3C(=O)C5C6CCC(O6)C5C3=O)[C@H]3COC(=O)[C@H]23)OCO4)cc(OC)c1O` (some centres undefined), for which the IC50 was found to be 1.62 µM.
The same measure, in the same setting: next, `COc1cc([C@@H]2c3cc4c(cc3[C@@H](NC(=O)[C@H](CCSC)N3C(=O)C5C6CCC(O6)C5C3=O)[C@H]3COC(=O)[C@H]23)OCO4)cc(OC)c1O` (some centres undefined): 7.04 µM.
Still for that read-out and setting: with `COc1cc([C@@H]2c3cc4c(cc3[C@@H](O[C@@H]3O[C@@H]5CO[C@@H](C)O[C@H]5[C@H](O)[C@H]3O)[C@H]3COC(=O)[C@H]23)OCO4)cc(OC)c1O` [ETOPOSIDE] the figure was 5.21 µM.

Test system in a further series: not listed separately
Description: Cytotoxicity against human HeLa cells measured after 48 hrs by MTT assay. Format: functional, cell-based.
Settings: not given
In short, it runs like this: as §1
`COc1cc([C@@H]2c3cc4c(cc3[C@@H](NC(=O)[C@H](C(C)C)N3C(=O)C5C6CCC(O6)C5C3=O)[C@H]3COC(=O)[C@H]23)OCO4)cc(OC)c1O` (some centres undefined) registered an IC50 of 8.3 µM.
Still for that read-out and setting: with `COc1cc([C@@H]2c3cc4c(cc3[C@@H](NC(=O)[C@H](CCSC)N3C(=O)C5C6CCC(O6)C5C3=O)[C@H]3COC(=O)[C@H]23)OCO4)cc(OC)c1O` (some centres undefined) the figure was 2.82 µM.
On the same count and under the same terms, with `COc1cc([C@@H]2c3cc4c(cc3[C@@H](O[C@@H]3O[C@@H]5CO[C@@H](C)O[C@H]5[C@H](O)[C@H]3O)[C@H]3COC(=O)[C@H]23)OCO4)cc(OC)c1O` [ETOPOSIDE] the figure was 13.5 µM.

Test system in a further series: not listed separately
Description: Cytotoxicity against human HCT8 cells measured after 48 hrs by MTT assay. Format: functional, cell-based. To be noted: HCT-8, 48 h. In short, it runs like this: as §1
`COc1cc([C@@H]2c3cc4c(cc3[C@@H](NC(=O)[C@H](C(C)C)N3C(=O)C5C6CCC(O6)C5C3=O)[C@H]3COC(=O)[C@H]23)OCO4)cc(OC)c1O` (some centres undefined) had an IC50 of 7.81 µM.
Take `COc1cc([C@@H]2c3cc4c(cc3[C@@H](NC(=O)[C@H](CCSC)N3C(=O)C5C6CCC(O6)C5C3=O)[C@H]3COC(=O)[C@H]23)OCO4)cc(OC)c1O` (some centres undefined): the half-maximal inhibitory concentration (IC50) came to 12.3 µM.
Same read-out and setting: with `COc1cc([C@@H]2c3cc4c(cc3[C@@H](O[C@@H]3O[C@@H]5CO[C@@H](C)O[C@H]5[C@H](O)[C@H]3O)[C@H]3COC(=O)[C@H]23)OCO4)cc(OC)c1O` [ETOPOSIDE] the figure was 10 µM.

Test system in a further series: not listed separately
In words: Cytotoxicity against human WI38 cells measured after 48 hrs by MTT assay. It is filed as toxicity, cell-based, WI-38.
Settings: not given
In short, it runs like this:
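MTT growth inhibition in WI-38 lung fibroblasts. Cells seeded at 5×10³/well in RPMI1640 with 10% heat-inactivated FBS, attached 4–6 h, then exposed 48 h at 37 °C, 5% CO₂ to five concentrations (0.01–100 μM, saline-dissolved). MTT 4 h, DMSO solubilisation, A490. IC50 from log plot of percent control vs concentration; triplicate, mean ± SD.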
Take `COc1cc([C@@H]2c3cc4c(cc3[C@@H](NC(=O)[C@H](C(C)C)N3C(=O)C5C6CCC(O6)C5C3=O)[C@H]3COC(=O)[C@H]23)OCO4)cc(OC)c1O` (some centres undefined): the IC50 at 48 h was 44.4 µM.
`O=C1OC(=O)C2C3CCC(O3)C12` (centres undefined) [DEMETHYL-CANTHARIDIN]: it took 26.7 µM to reach half-maximal inhibition (IC50 at 48 h).
Same read-out and setting: next, `COc1cc([C@@H]2c3cc4c(cc3[C@@H](NC(=O)[C@H](CCSC)N3C(=O)C5C6CCC(O6)C5C3=O)[C@H]3COC(=O)[C@H]23)OCO4)cc(OC)c1O` (some centres undefined): 30.4 µM; `COc1cc([C@@H]2c3cc4c(cc3[C@@H](O[C@@H]3O[C@@H]5CO[C@@H](C)O[C@H]5[C@H](O)[C@H]3O)[C@H]3COC(=O)[C@H]23)OCO4)cc(OC)c1O` [ETOPOSIDE]: 17.6 µM.

Test system in another series: not listed separately
In words: Octanol-water partition coefficient, log P of the compound. It is filed as physicochemical.
Settings: not given
The essentials: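 Partition coefficient P = compound concentration in 1-octanol / compound concentration in water.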
The compound `COc1cc([C@@H]2c3cc4c(cc3[C@@H](O[C@@H]3O[C@@H]5CO[C@@H](C)O[C@H]5[C@H](O)[C@H]3O)[C@H]3COC(=O)[C@H]23)OCO4)cc(OC)c1O` [ETOPOSIDE] showed a log partition coefficient (logP) of 2.74.

Still in this series, the particulars now being: read-out: logP.
Turning to `COc1cc([C@@H]2c3cc4c(cc3[C@@H](NC(=O)[C@H](C(C)C)N3C(=O)C5C6CCC(O6)C5C3=O)[C@H]3COC(=O)[C@H]23)OCO4)cc(OC)c1O` (some centres undefined), the logP amounted to 1.48.
Consider `COc1cc([C@@H]2c3cc4c(cc3[C@@H](NC(=O)[C@H](CCSC)N3C(=O)C5C6CCC(O6)C5C3=O)[C@H]3COC(=O)[C@H]23)OCO4)cc(OC)c1O` (some centres undefined), for which the logP is 0.93.

Test system in a further series: not listed separately
Description: Inhibition of human RBC PP2A assessed as reduction in free phosphate ion release using Lys-Arg-pThr-Ile-Arg as substrate preincubated for 10 mins followed by substrate addition measured after 60 mins by malachite green method.
Settings: not given
In short, it runs like this: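 Purified PP2A (0.6 mU/well) preincubated with inhibitor 10 min at 37 °C. Reaction started with 200 μM Lys-Arg-pThr-Ile-Arg in 50 mM Tris-HCl pH 7.0, 100 μM CaCl₂; 60 min at room temperature. Released phosphate read by malachite green at 650 nm after 10 min; enzyme-plus-buffer blanks. IC50 from dose–response; mean of three independent experiments in duplicate.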
On to `COc1cc([C@@H]2c3cc4c(cc3[C@@H](NC(=O)[C@H](C(C)C)N3C(=O)C5C6CCC(O6)C5C3=O)[C@H]3COC(=O)[C@H]23)OCO4)cc(OC)c1O` (some centres undefined), for which the IC50 worked out at 1.12 µM.
The same measure, in the same setting: next, `O=C1OC(=O)C2C3CCC(O3)C12` (centres undefined) [DEMETHYL-CANTHARIDIN]: 0.48 µM.
Same read-out and setting: with `COc1cc([C@@H]2c3cc4c(cc3[C@@H](NC(=O)[C@H](CCSC)N3C(=O)C5C6CCC(O6)C5C3=O)[C@H]3COC(=O)[C@H]23)OCO4)cc(OC)c1O` (some centres undefined) the figure was 1.29 µM.

The species entered for a further series is Homo sapiens. In words: Inhibition of human topoisomerase-2 catalytic activity assessed as reduction in pBR322 supercoiled DNA relaxation at 100 uM measured after 60 mins by ethidium bromide staining agarose gel electrophoresis.
Settings: not given
In short, it runs like this: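 Kit-based relaxation assay: supercoiled pBR322 plasmid DNA (250 ng/μL) with topoisomerase II (4 units) in kit assay buffer, 20 μL final, 60 min at 37 °C. Reaction stopped with 10% SDS, proteinase K treated, chloroform/isoamyl alcohol (24:1) extracted. Products resolved on 1% agarose in TAE (pH 8.0), ethidium bromide stained. Test concentrations 50 and 100 μM.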
For the compound `COc1cc([C@@H]2c3cc4c(cc3[C@@H](O[C@@H]3O[C@@H]5CO[C@@H](C)O[C@H]5[C@H](O)[C@H]3O)[C@H]3COC(=O)[C@H]23)OCO4)cc(OC)c1O` [ETOPOSIDE], the inhibition entry is “Active”.
